High-throughput results deposited in PubChem BioAssay by Broad Institute.
Only some compounds are listed: those with a hit (about 2.1% of all), similar ones and a draw of the others.
ERp5 block: ERp5 (human) disulfide isomerase inhibition | Q15084 | ERp5 insulin aggregation, absorbance 650 nm, 90 min | inhibition, % at 9.99 µM | 350,000 tested, 0.05% active | AID 651711;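 active = mean replicate inhibition above about 25%, with every replicate also reaching it, limit read from the data, passing the limit was not always enough; inconclusive = only one of those two criteria met; inactive = neither criterion met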
AF4-AF9 inh: blocks AF4 peptide binding to human AF9. AlphaScreen, biotin-AF4 peptide binding to FLAG-AF9. AID 651704. inhibition, % at 10 µM. P42568. 350,000 tested, 0.47% active;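 active = every replicate reaching a set inhibition limit, whatever the replicate mean, cut at about 25% in these data; inconclusive = mean inhibition reaches that limit but some replicates miss it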;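 also: 0% = plate neutral control median and 100% = total signal loss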
Target sequence (P42568 whole entry, looked up): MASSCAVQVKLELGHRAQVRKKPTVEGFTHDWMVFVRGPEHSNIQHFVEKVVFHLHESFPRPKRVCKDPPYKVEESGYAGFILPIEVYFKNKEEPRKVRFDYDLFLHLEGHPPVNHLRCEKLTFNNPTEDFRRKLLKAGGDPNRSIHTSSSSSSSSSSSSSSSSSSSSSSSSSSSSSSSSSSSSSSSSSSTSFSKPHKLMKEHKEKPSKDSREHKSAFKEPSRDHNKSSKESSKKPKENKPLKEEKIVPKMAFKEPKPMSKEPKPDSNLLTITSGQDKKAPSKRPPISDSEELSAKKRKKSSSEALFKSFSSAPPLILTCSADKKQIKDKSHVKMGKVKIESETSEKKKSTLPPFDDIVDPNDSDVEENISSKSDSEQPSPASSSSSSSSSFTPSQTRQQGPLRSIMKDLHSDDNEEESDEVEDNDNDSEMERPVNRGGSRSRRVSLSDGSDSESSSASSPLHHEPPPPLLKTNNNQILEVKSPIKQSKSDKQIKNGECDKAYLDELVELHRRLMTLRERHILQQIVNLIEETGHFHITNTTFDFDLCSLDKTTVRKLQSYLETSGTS
ARNT TACC3 PPI: ARNT/TACC3 interaction disruption; Q9Y6A5; AlphaScreen His-ARNT PAS-B/GST-TACC3 binding, luminescence; TACC3 fragment carries E629A point mutation; inhibition, % at 9.99 µM; 390,000 tested, 0.66% active; AID 623870;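 active = mean inhibition of replicates at least 50% and at least half of replicates each reaching 50%; inconclusive = half or more replicates reach 50% but mean below 50%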;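 also: 0% = complete ARNT plus TACC3 wells and 100% = ARNT alone without TACC3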
PDI inh: inhibitors of human protein disulfide isomerase; P07237; PDI insulin aggregation turbidity, A650, 90 min; inhibition, % at 10 µM; 350,000 tested, 0.052% active;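 active = mean inhibition across replicates of 30% or more, whatever share of single replicates reach that level; inconclusive = mean inhibition below 30% while every single replicate reaches 30%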
FGF22 binding: FGF22 (human) thermal shift binding; Q9HCT0; recombinant FGF22 thermal shift, SYPRO orange fluorescence; percent of sucrose octasulfate shift, DMSO zero; activity (Tm shift, normalised), % at 9.99 µM; 340,000 tested, 1.5% active;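 active = mean Tm shift, scaled 0 neutral to 100 positive control, at about 1.3% or above, every replicate too, limit read from the data; inconclusive = no clear call, values can overlap the other calls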
FN deposit inh: fibronectin deposition inhibition | AID 743247 | AH1F fibroblasts, Alexa488-fibronectin deposition fluorescence, overnight | inhibition, % at 12.6 µM | 350,000 tested, 0.086% active;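 active = mean inhibition across replicates of 30% or more, regardless of how many single replicates reach that level; inconclusive = mean under 30% yet at least half of replicates reach 30%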;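 also: positive control wells lacked labelled fibronectin entirely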
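Material: AH1F fibroblast monolayer depositing Alexa488-labelled fibronectin into matrix | Input: 10000 AH1F cells/well | Medium: DMEM plus 2% serum, read in PBS | Reagent: Alexa488-fibronectin, 24 nM final in well | Compound dosing: One dose per compound, pinned | Schedule: 1 h adhesion, overnight exposure | Measured by: Fluorescence at 485 nm excitation, 525 nm emission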
The depositor's hits bear a star; u = inconclusive; x = no result given.

SMILES	ERp5 block	AF4-AF9 inh	ARNT TACC3 PPI	PDI inh	FGF22 binding	FN deposit inh
CC(=O)N1[C@H](CO)[C@H](c2ccc(-c3cccnc3)cc2)[C@H]1CNC(=O)C1CC1	10	-2	x	x	x	x
COc1ccc2[nH]c(=O)c(CN(Cc3ccccc3)C(=S)NCC3CCCO3)cc2c1 (stereo not given)	8	2	5	0	44*	4
O=C(C[C@@H]1C[C@H]2c3cc(NS(=O)(=O)c4ccc(F)cc4)ccc3O[C@H]2[C@H](CO)O1)NCC1CC1	x	x	-2	x	0	-12
CCOC(=O)C1(Cc2ccc(Cl)cc2)CCN(C(=O)c2sc(C)nc2C)CC1	u	0	4	14	0	12
COc1ccc(/[N+]([O-])=C/c2ccoc2)cc1	-1	4	8	-2	45*	15
C[C@@H]1CN([C@H](C)CO)C(=O)c2cc(NC(=O)Nc3ccc(C(F)(F)F)cc3)ccc2O[C@@H]1CN(C)S(=O)(=O)c1ccc(F)cc1	29*	1	-2	x	1	x
O=C(NNC(=O)c1cccs1)c1ccccc1	2	-9	-9	-1	0	3
CO[C@H]1CN(C)C(=O)c2cc(NC(C)=O)ccc2OC[C@H](C)N(Cc2cncnc2)C[C@H]1C	-3	-3	-8	x	0	-10
O=C1C=CCCN1C(=O)/C=C/c1ccccc1	-2	-3	x	x	1	x
COc1ccc(CN(C2CCCC2)S(=O)(=O)c2ccc(-n3cnnn3)cc2)cc1	x	x	-49	7	x	7
Cc1ccc(-c2[nH]c3cc(C(=O)NCCCn4ccnc4)ccc3c(=O)c2O)cc1	1	57*	x	15	0	-6
O=c1oc2cc(O)c(Cl)cc2c2ccccc12	x	x	0	1	x	2
COc1cccc(NC(=O)N(C)C[C@H]2Oc3cc(C#Cc4ccccc4)ccc3S(=O)(=O)N([C@@H](C)CO)C[C@H]2C)c1	x	x	4	x	1.4*	-9
CO[C@H]1CN(C)C(=O)c2cc(NC(=O)C3CC3)ccc2OC[C@@H](C)N(Cc2cccc(F)c2)C[C@@H]1C	-5	2	-10	x	0	-15
COc1ccc(S(=O)(=O)N(C)C[C@@H]2Oc3ccc(NC(=O)Cn4cnnn4)cc3C(=O)N([C@H](C)CO)C[C@@H]2C)cc1	-3	-1	-4	x	0	-3
CCN1CCN(CC(=O)N2N=C(c3cccs3)CC2c2ccc(OC)cc2)C(=O)C1=O (stereo not given)	4	1	-8	0	43*	x
CON(C)C(=O)[C@H]1C[C@@H]2[C@H](C[C@@H](c3ccccc3)[C@H]1C)N(c1ccc(F)cc1)C(=O)N2CCCOc1ccccc1	-1	-4	x	x	42	-1
COc1ccccc1S(=O)(=O)N[C@H]1CC[C@@H](CCNC(=O)C2CCC2)O[C@@H]1CO	-5	-13	-8	x	0	x
CCN(CC(=O)Nc1cc(Cl)ccc1C)C(=O)COc1ccccc1F	3	-3	1	2	44*	3
COc1ccc(Nc2n[nH]c(N)c2C(N)=O)cc1	0	29*	-42	1	0	8
Cc1ccc(NC(=O)c2[nH]cnc2C(=O)NN)cc1	-13	1	-1	3	0	-14
COc1ccc(NS(=O)(=O)c2ccc(C)c(NC(=O)CN3C(=O)NC4(CCCC4)C3=O)c2)cc1	2	41*	x	1	0	2
COCCOC(=O)N1C(=O)[C@@]2(c3cc(C#CCCO)ccc31)[C@H](C(=O)NC[C@H](O)c1ccccc1)[C@H]1C(=O)O[C@H](c3ccccc3)[C@H](c3ccccc3)N1[C@@H]2c1ccc(O)cc1	1	-2	-8	x	0	x
COc1ccc2c3c([nH]c2c1)[C@@H](CO)N(C(=O)C1CCCC1)CC31CCN(C(=O)NC(C)C)CC1	27*	-1	x	x	0	x
CCC(c1ccccc1)C(CC)c1cc(O)c(O)c(O)c1 (stereo not given)	-9	-2	5	5	43*	-9
SMILES	ERp5 block	AF4-AF9 inh	ARNT TACC3 PPI	PDI inh	FGF22 binding	FN deposit inh
COc1cccc(-n2c(SCC(=O)NC3CC3)nc3ccccc3c2=O)c1	-2	-11	x	-2	43*	-2
O=C(NCCCn1ccnc1)/C(=C/c1ccc(F)cc1)NC(=O)c1ccccc1	3	2	62*	4	0	-3
CO[C@@H]1CN(C)C(=O)c2ccc(NS(C)(=O)=O)cc2OC[C@@H](C)N(Cc2cccnc2)C[C@H]1C	x	0	x	x	x	-2
N#Cc1ccc(C(=O)N2CCN(S(=O)(=O)c3ccc(Br)s3)CC2)cc1	1	2	-2	2	44*	6
COc1cccc(S(=O)(=O)Nc2ccc3c(c2)[C@@H]2C[C@H](CC(=O)NCc4cccc(F)c4)O[C@@H](CO)[C@@H]2O3)c1	-9	1	15	x	0	11
Oc1ccc(C=NNc2ccccn2)c(O)c1	0	42*	60*	8	0	18
O=C(O)c1ccc(-c2nc(-c3cccc(C(F)(F)F)c3)cs2)cc1	4	-1	-9	-22	0	x
Cc1noc(C)c1NC(=O)Nc1ccc2c(c1)CC(=O)N([C@H](C)CO)C[C@H](C)[C@@H](CN(C)S(=O)(=O)c1c(C)noc1C)O2	x	x	x	x	x	3
Fc1ccc(COc2cccc3cccnc23)cc1	-1	-2	x	17	0	-17
Cc1cc([N+](=O)[O-])ccc1NC(=O)C[n+]1ccc(N(C)C)cc1	1	-9	6	1	43*	0
Cc1cc(=O)[nH]c(CN2CCC(c3ccccc3)CC2)n1	2	-13	-2	-4	0	-1
C[C@H]1CC(=O)NCC/C=C\C[C@H](c2cccc(Cl)c2)NC1=O	x	x	x	x	x	0
CO[C@@H]1CC[C@H]2CCOc3ccc(C#N)cc3C(=O)N(C)C[C@H](C)C(=O)N(C)C[C@@H]1O2	10	2	-4	x	0	-6
CCOc1ccc(N2C(=O)C3C(c4ccc(O)cc4)NC(CCSC)(C(=O)OC)C3C2=O)cc1 (stereo not given)	6	2	x	-4	44*	6
